Reference: ChEMBL document CHEMBL1795330, “Dual IGF-1R/SRC inhibitors based on a N'-aroyl-2-(1H-indol-3-yl)-2-oxoacetohydrazide structure” (Eur J Med Chem, 2011)
pIC50: −log10 of the molar value.

Key:
[1] = biological target: Hepatocyte growth factor receptor (Homo sapiens, UniProt P08581); assay: Inhibition of c-MET assessed as incorporation of p33 using [gammaP33]-ATP by microplate scintillation counting
Method in brief: (§1)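 Compound added in 10% DMSO. Incubated 80 min at 30 °C, stopped with 2% phosphoric acid, washed with 0.9% NaCl, 33P incorporation counted by scintillation. Activity normalised to no-enzyme and no-inhibitor controls; plates repeated if Z′ < 0.4.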

[2] = biological target: Insulin-like growth factor 1 receptor (Homo sapiens, UniProt P08069); assay: Inhibition of IGF-1R assessed as incorporation of p33 using [gammaP33]-ATP by microplate scintillation counting; method in brief: as §1
Chain of Insulin-like growth factor 1 receptor (P08069 31-736 limits assumed): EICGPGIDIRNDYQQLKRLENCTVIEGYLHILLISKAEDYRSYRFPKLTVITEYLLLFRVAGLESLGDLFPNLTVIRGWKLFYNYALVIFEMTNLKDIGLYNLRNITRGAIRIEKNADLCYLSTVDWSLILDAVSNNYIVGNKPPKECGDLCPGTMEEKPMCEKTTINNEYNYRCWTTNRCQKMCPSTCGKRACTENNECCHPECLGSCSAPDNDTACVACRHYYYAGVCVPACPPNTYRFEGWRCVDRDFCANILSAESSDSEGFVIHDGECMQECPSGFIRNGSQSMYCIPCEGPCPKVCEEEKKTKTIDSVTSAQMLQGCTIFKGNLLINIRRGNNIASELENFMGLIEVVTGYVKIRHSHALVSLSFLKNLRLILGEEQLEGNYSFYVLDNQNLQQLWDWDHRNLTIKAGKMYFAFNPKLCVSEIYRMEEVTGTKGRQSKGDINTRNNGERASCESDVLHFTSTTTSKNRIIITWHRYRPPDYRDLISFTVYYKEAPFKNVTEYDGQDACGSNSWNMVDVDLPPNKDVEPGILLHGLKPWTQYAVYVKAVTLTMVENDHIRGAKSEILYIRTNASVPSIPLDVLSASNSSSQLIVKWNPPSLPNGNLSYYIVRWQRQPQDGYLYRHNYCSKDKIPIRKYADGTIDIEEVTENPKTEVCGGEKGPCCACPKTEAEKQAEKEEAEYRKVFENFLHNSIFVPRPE
Chain of Insulin-like growth factor 1 receptor (P08069 741-1367 limits assumed): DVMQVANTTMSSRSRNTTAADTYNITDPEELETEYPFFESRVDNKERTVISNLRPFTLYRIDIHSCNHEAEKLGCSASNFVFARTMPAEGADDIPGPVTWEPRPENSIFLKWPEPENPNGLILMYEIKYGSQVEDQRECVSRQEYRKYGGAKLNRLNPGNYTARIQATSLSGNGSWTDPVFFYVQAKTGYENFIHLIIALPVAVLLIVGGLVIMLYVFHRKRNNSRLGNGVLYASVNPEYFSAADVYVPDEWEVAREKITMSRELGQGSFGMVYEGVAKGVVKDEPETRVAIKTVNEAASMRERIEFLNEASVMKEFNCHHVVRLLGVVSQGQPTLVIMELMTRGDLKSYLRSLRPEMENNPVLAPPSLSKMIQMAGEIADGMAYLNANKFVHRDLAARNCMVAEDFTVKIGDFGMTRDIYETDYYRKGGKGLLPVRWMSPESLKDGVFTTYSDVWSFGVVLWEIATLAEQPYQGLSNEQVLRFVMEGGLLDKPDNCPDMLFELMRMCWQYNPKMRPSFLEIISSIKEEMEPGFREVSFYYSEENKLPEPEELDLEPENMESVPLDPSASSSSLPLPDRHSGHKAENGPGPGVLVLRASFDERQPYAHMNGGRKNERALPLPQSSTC

[3] = biological target: Proto-oncogene tyrosine-protein kinase Src (Homo sapiens, UniProt P12931); assay: Inhibition of SRC assessed as incorporation of p33 using [gammaP33]-ATP by microplate scintillation counting; method in brief: as §1
Chain of Proto-oncogene tyrosine-protein kinase Src (P12931 2-536 limits assumed): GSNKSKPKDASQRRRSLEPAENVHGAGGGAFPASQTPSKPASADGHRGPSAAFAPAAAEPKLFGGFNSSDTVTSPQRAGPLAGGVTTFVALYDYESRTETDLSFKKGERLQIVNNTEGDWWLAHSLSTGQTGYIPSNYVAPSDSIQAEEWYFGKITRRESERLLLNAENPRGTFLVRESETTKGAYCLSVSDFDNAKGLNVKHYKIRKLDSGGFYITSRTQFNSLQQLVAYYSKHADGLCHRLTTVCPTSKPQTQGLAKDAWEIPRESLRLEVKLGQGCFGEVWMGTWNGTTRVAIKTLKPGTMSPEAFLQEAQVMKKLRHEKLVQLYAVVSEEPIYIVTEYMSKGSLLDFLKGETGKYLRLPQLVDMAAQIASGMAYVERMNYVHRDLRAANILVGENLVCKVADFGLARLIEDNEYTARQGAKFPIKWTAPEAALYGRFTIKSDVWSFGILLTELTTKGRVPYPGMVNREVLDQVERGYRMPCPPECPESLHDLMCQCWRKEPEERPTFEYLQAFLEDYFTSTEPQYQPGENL

A549 = assay: Antiproliferative activity against human A549 cells at 10 uM after 48 hrs by sulforhodamine B assay relative to control; type: functional; conditions: A549, 48 h
Method in brief: (§2)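 NCI cell-line screen: cells plated at 5000–40,000/well in medium with 5% foetal bovine serum and 2 mM L-glutamine, preincubated 24 h at 37 °C, 5% CO2. Time-zero plates fixed with TCA at drug addition. Compound from DMSO stock added; 48 h exposure. Cells fixed in situ with cold TCA, stained with 0.4% sulforhodamine B in 1% acetic acid, absorbance 515 nm; growth expressed relative to untreated controls (100%).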

NCI-H522 = assay: Antiproliferative activity against human NCI-H522 at 10 uM after 48 hrs by sulforhodamine B assay relative to control; type: functional; conditions: NCI-H522, 48 h; method in brief: as §2
OVCAR-8 = assay: Antiproliferative activity against human OVCAR8 at 10 uM after 48 hrs by sulforhodamine B assay relative to control; type: functional; conditions: OVCAR-8, 48 h; method in brief: as §2

Chain of Hepatocyte growth factor receptor (P08581 whole entry): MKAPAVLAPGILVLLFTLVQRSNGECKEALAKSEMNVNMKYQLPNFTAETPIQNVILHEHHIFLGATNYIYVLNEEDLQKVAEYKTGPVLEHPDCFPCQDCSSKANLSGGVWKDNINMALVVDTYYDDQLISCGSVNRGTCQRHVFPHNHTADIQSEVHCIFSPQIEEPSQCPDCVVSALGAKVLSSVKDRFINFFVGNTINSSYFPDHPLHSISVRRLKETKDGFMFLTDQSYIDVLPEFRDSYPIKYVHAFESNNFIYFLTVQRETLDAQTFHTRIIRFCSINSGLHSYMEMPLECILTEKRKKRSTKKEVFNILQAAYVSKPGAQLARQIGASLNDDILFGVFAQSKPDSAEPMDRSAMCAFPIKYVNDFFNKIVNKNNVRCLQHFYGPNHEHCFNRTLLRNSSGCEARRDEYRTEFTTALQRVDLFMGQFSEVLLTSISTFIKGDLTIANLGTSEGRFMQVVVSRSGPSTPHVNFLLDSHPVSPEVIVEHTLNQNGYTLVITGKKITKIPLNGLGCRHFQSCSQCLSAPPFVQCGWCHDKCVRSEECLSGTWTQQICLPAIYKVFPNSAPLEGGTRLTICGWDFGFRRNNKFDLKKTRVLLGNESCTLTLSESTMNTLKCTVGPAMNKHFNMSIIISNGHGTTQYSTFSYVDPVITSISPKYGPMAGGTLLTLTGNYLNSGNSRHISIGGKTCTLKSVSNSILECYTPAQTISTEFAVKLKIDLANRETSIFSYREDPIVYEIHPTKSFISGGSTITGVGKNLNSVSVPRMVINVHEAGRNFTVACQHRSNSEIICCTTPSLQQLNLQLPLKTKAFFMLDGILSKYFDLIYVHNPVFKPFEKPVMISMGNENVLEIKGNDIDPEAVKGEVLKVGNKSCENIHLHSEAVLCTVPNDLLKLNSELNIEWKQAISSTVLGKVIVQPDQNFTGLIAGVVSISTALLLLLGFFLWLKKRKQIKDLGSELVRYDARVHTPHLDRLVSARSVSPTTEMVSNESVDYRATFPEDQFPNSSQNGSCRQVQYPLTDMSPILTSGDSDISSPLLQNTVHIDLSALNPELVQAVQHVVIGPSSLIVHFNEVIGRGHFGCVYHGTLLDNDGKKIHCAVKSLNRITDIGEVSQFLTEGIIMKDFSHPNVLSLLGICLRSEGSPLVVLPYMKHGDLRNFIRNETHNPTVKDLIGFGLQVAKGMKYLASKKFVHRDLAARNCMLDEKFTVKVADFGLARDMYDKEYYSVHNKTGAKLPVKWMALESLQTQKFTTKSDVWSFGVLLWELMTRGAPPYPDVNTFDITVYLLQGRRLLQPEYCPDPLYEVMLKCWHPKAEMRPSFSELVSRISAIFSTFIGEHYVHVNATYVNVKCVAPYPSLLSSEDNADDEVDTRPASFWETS

Structure (SMILES) | pIC50 [1] | pIC50 [2] | pIC50 [3] | growth, % of control at 10 µM (A549) | growth, % of control at 10 µM (NCI-H522) | growth, % of control at 10 µM (OVCAR-8)
O=C(NNC(=O)c1ccccc1)C(=O)c1c[nH]c2ccccc12 | < 4.00 | < 4.00 |  |  |  | 
CS(=O)(=O)NCc1cccc(-c2ccc(C(=O)NNC(=O)C(=O)c3c[nH]c4ccccc34)cc2)c1 | 4.57 | 5.48 | 5.55 |  |  | 
Cc1cncc(Oc2ccc(C(=O)NNC(=O)C(=O)c3c[nH]c4ccccc34)cc2)n1 | < 4.00 | 4.51 | 4.40 |  |  | 
Cc1ccc(CCNC(=O)C(=O)c2c[nH]c3ccccc23)cc1 | < 4.00 | 4.28 |  |  |  | 
Cc1cc(C(C)(C)C)ccc1OCc1cccc(-c2ccc(C(=O)NNC(=O)C(=O)c3c[nH]c4ccccc34)cc2)c1 | 5.39 | 6.17 | 6.28 | 7.38% | -7.7% | -9.59%
COc1ccc(CCNC(=O)C(=O)c2c[nH]c3ccccc23)cc1OC | < 4.00 | < 4.00 |  |  |  | 
O=C(NNC(=O)c1ccc(-c2cccc(COc3cccc(C(F)(F)F)c3)c2)cc1)C(=O)c1c[nH]c2ccccc12 | 5.12 | 6.00 | 6.14 |  |  | 
O=C(NCCc1ccc(Cl)cc1)C(=O)c1c[nH]c2ccccc12 | < 4.00 | < 4.00 |  |  |  | 
O=C(NCCc1cccc(Cl)c1)C(=O)c1c[nH]c2ccccc12 | < 4.00 | < 4.00 |  |  |  | 
O=C(NNC(=O)c1ccc(Cl)cc1)C(=O)c1c[nH]c2ccccc12 | 4.32 | 4.80 |  |  |  | 
Cc1ccc(C)n1-c1ccc(C(=O)NNC(=O)C(=O)c2c[nH]c3ccccc23)cc1 | 4.80 | 5.31 | 5.44 |  |  | 
O=C(NNC(=O)c1ccc(I)cc1)C(=O)c1c[nH]c2ccccc12 | 4.85 | 5.40 | 5.35 |  |  | 
O=C(NNC(=O)c1ccc(C(F)(F)F)cc1)C(=O)c1c[nH]c2ccccc12 | 4.31 | 5.39 | 5.89 |  |  | 
O=C(NCc1ccc(Cl)cc1)C(=O)c1c[nH]c2ccccc12 | < 4.00 | < 4.00 |  |  |  | 

Further lines, with some results ahead:

pIC50 [1] | pIC50 [2] | pIC50 [3] | Structure (SMILES) | growth, % of control at 10 µM (A549) | growth, % of control at 10 µM (NCI-H522) | growth, % of control at 10 µM (OVCAR-8)
4.02 | 4.09 |  | Cc1ccc(C(=O)NNC(=O)C(=O)c2c[nH]c3ccccc23)cc1 |  |  | 
< 4.00 | < 4.00 |  | O=C(NNc1ccc(Br)cc1)C(=O)c1c[nH]c2ccccc12 |  |  | 
4.44 | 5.36 | 5.23 | CC(C)(C)c1ccc(C(=O)NNC(=O)C(=O)c2c[nH]c3ccccc23)cc1 |  |  | 
< 4.00 | < 4.00 |  | O=C(NCc1cccc(Cl)c1)C(=O)c1c[nH]c2ccccc12 |  |  | 
< 4.00 | < 4.00 |  | O=C(NNc1ccccc1)C(=O)c1c[nH]c2ccccc12 |  |  | 
4.02 | 4.92 | 4.66 | Cc1nc(-c2ccc(C(=O)NNC(=O)C(=O)c3c[nH]c4ccccc34)cc2)no1 |  |  | 
4.89 | 5.31 | 5.72 | O=C(NNC(=O)c1ccc(-c2ccccc2OCc2ccc(F)cc2)cc1)C(=O)c1c[nH]c2ccccc12 |  |  | 
< 4.00 | < 4.00 |  | O=C(NNc1ccc(Cl)cc1)C(=O)c1c[nH]c2ccccc12 |  |  | 
< 4.00 | 4.20 |  | Cc1ccc(CNC(=O)C(=O)c2c[nH]c3ccccc23)cc1 |  |  | 
< 4.00 | < 4.00 |  | O=C(NNc1ccc(I)cc1)C(=O)c1c[nH]c2ccccc12 |  |  | 
< 4.00 | < 4.00 |  | O=C(NCc1ccccc1)C(=O)c1c[nH]c2ccccc12 |  |  | 
5.28 | 6.09 | 6.21 | O=C(NNC(=O)c1ccc(-c2ccccc2COc2cccc(C(F)(F)F)c2)cc1)C(=O)c1c[nH]c2ccccc12 |  |  | 
4.02 | 4.27 |  | COc1ccc(C(=O)NNC(=O)C(=O)c2c[nH]c3ccccc23)cc1 |  |  | 
5.06 | 6.17 | 6.42 | COCCc1ccc(OCc2cccc(-c3ccc(C(=O)NNC(=O)C(=O)c4c[nH]c5ccccc45)cc3)c2)cc1 |  |  | 
4.04 | 4.04 | 4.02 | O=C(NNC(=O)c1ccccc1F)C(=O)c1c[nH]c2ccccc12 |  |  | 
4.16 | < 4.00 |  | O=C(NNC(=O)c1ccc([N+](=O)[O-])cc1)C(=O)c1c[nH]c2ccccc12 |  |  | 
